{"source": "ChEMBL document CHEMBL1132228", "about": "“Unique analogues of anandamide: arachidonyl ethers and carbamates and norarachidonyl carbamates and ureas” (J Med Chem, 1999)", "key": {"Cannabinoid receptor 1 [1]": {"target": "T1, Cannabinoid receptor 1 (Rattus norvegicus, UniProt P20272)", "T1 sequence (P20272 whole entry)": "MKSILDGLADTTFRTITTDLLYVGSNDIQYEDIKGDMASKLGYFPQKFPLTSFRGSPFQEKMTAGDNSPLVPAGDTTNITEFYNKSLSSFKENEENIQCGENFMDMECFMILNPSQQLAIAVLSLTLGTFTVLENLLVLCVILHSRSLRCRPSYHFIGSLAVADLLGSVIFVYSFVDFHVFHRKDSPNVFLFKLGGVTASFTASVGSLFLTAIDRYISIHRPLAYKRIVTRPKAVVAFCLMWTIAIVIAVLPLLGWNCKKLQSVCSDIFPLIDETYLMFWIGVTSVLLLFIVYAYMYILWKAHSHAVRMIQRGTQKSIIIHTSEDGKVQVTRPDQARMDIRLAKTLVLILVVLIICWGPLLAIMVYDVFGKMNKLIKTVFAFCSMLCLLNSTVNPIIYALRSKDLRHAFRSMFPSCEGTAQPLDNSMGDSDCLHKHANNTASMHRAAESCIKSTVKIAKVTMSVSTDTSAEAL", "assay": "The compound was tested for Ki value against rat whole brain P2 membrane preparation in presence of enzyme inhibitor PMSF.", "procedure,_shortened": "(§1)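 Rat whole-brain P2 membranes (100-150 µg protein) incubated 1 h at 30 °C with 1 nM [3H]CP-55,940 and analogue at 1 nM-10 µM, with or without PMSF (50 µM). Buffer: 50 mM Tris-HCl, 1 mM EDTA, 3 mM MgCl2, 5 mg/mL BSA; ethanol ≤0.4%. Nonspecific binding with 1 µM CP-55,940. Stopped with ice-cold buffer, then rapid filtration on PEI-treated filters. Triplicates; 3-6 experiments; mean ± SE.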"}, "Mus musculus [2]": {"test_system": "Mus musculus", "assay": "The compound tested in vivo for antinociception as measured by tail flick response(TF) activity at 30 mg/kg", "assay_type": "functional", "procedure,_shortened": "(§2)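 Mice dosed iv by tail vein in ethanol:emulphor:saline 1:1:18. Tail flick to heat measured at 4 min, with 2-4 s baseline and 10 s cut-off, expressed as %MPE. Same mice then placed in photocell cages; beam breaks counted over 10 min and expressed as % of control. 6 mice/dose. ED50 from probit versus log dose by least-squares regression.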"}, "Mus musculus [3]": {"test_system": "Mus musculus", "assay": "The compound tested in vivo for inhibition of spontaneous activity(SA)at 30 mg/kg", "assay_type": "functional", "design": "scale not given: the % may be the effect or the level left", "procedure,_shortened": "as §2"}, "Cannabinoid receptor 1 [4]": {"target": "T1, Cannabinoid receptor 1", "assay": "The compound was tested for Ki value against rat whole brain P2 membrane preparation in absence of enzyme inhibitor PMSF", "procedure,_shortened": "as §1"}, "Mus musculus [5]": {"test_system": "Mus musculus", "assay": "The compound tested in vivo for hypothermia as changes in rectal temperature (RT)", "assay_type": "functional", "procedure,_shortened": "(§3)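 Separate mice dosed iv by tail vein in ethanol:emulphor:saline 1:1:18. Rectal temperature taken by thermistor probe before and 4 min after injection; the change was recorded. Mice then placed on a 5.5-cm ring 16 cm high; time motionless over 5 min was taken as % of 300 s. Immobility ED50 from probit-log dose regression.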"}, "Mus musculus [6]": {"test_system": "Mus musculus", "assay": "The compound tested in vivo for inhibition of spontaneous activity(SA)", "assay_type": "functional", "procedure,_shortened": "as §2"}, "Mus musculus [7]": {"test_system": "Mus musculus", "assay": "The compound tested in vivo for ring immobility (RI)a", "assay_type": "functional", "procedure,_shortened": "as §3"}, "Mus musculus [8]": {"test_system": "Mus musculus", "assay": "The compound tested in vivo for antinociception as measured by tail flick response(TF)", "assay_type": "functional", "procedure,_shortened": "as §2"}, "Mus musculus [9]": {"test_system": "Mus musculus", "assay": "The compound tested in vivo for ring immobility (RI)", "assay_type": "functional", "procedure,_shortened": "as §3"}}}
{"smiles": "CCCCC/C=C\\C/C=C\\C/C=C\\C/C=C\\CCCNC(=O)OC(C)C", "values": [{"measurement": "Ki", "setting": "Cannabinoid receptor 1 [1]", "value": 1.23, "unit": "µM"}, {"measurement": "Activity", "setting": "Mus musculus [2]", "value": 3, "unit": "%"}, {"measurement": "Activity", "setting": "Mus musculus [3]", "value": 35, "unit": "%"}]}
{"smiles": "CCCCC/C=C\\C/C=C\\C/C=C\\C/C=C\\CCCNC(=O)NCCF", "values": [{"measurement": "Ki", "setting": "Cannabinoid receptor 1 [4]", "value": 0.052, "unit": "µM"}, {"measurement": "Ki", "setting": "Cannabinoid receptor 1 [1]", "value": 0.055, "unit": "µM"}, {"measurement": "ED50", "setting": "Mus musculus [5]", "value": 0.85, "unit": "mg/kg"}, {"measurement": "ED50", "setting": "Mus musculus [6]", "value": 3.5, "unit": "mg/kg"}, {"measurement": "ED50", "setting": "Mus musculus [7]", "value": 4.48, "unit": "mg/kg"}, {"measurement": "ED50", "setting": "Mus musculus [8]", "value": 6.4, "unit": "mg/kg"}]}
{"smiles": "C#CCOCCCC/C=C\\C/C=C\\C/C=C\\C/C=C\\CCCCC", "values": [{"measurement": "Ki", "setting": "Cannabinoid receptor 1 [1]", "value": 1.58, "unit": "µM"}]}
{"smiles": "CCCCC/C=C\\C/C=C\\C/C=C\\C/C=C\\CCCCOCCO", "values": [{"measurement": "Ki", "setting": "Cannabinoid receptor 1 [1]", "value": 0.797, "unit": "µM"}]}
{"smiles": "CCCCC/C=C\\C/C=C\\C/C=C\\C/C=C\\CCCCOC(=O)NC(C)C", "values": [{"measurement": "Ki", "setting": "Cannabinoid receptor 1 [1]", "value": 0.995, "unit": "µM"}]}
{"smiles": "CCCCC/C=C\\C/C=C\\C/C=C\\C/C=C\\CCCCOC(=O)NCCC", "values": [{"measurement": "Ki", "setting": "Cannabinoid receptor 1 [1]", "value": 0.471, "unit": "µM"}]}
{"smiles": "CCCCC/C=C\\C/C=C\\C/C=C\\C/C=C\\CCCNC(=O)NCC(C)C", "values": [{"measurement": "Ki", "setting": "Cannabinoid receptor 1 [1]", "value": 0.335, "unit": "µM"}, {"measurement": "Activity", "setting": "Mus musculus [2]", "value": 26, "unit": "%"}, {"measurement": "Activity", "setting": "Mus musculus [3]", "value": 59, "unit": "%"}]}
{"smiles": "CCCCC/C=C\\C/C=C\\C/C=C\\C/C=C\\CCCCOCCF", "values": [{"measurement": "Ki", "setting": "Cannabinoid receptor 1 [1]", "value": 0.885, "unit": "µM"}]}
{"smiles": "CCCCC/C=C\\C/C=C\\C/C=C\\C/C=C\\CCCNC(=O)OCC", "values": [{"measurement": "Ki", "setting": "Cannabinoid receptor 1 [1]", "value": 0.218, "unit": "µM"}, {"measurement": "Activity", "setting": "Mus musculus [2]", "value": 5, "unit": "%"}, {"measurement": "Activity", "setting": "Mus musculus [3]", "value": 36, "unit": "%"}]}
{"smiles": "CCCCC/C=C\\C/C=C\\C/C=C\\C/C=C\\CCCNC(=O)NCCOC", "values": [{"measurement": "Ki", "setting": "Cannabinoid receptor 1 [1]", "value": 0.746, "unit": "µM"}, {"measurement": "Activity", "setting": "Mus musculus [2]", "value": 32, "unit": "%"}, {"measurement": "Activity", "setting": "Mus musculus [3]", "value": 69, "unit": "%"}, {"measurement": "ED50", "setting": "Mus musculus [9]", "value": 3, "unit": "mg/kg"}]}
{"smiles": "C=CCOCCCC/C=C\\C/C=C\\C/C=C\\C/C=C\\CCCCC", "values": [{"measurement": "Ki", "setting": "Cannabinoid receptor 1 [1]", "value": 1.17, "unit": "µM"}]}
{"smiles": "CCCCC/C=C\\C/C=C\\C/C=C\\C/C=C\\CCCNC(=O)NCCC", "values": [{"measurement": "Ki", "setting": "Cannabinoid receptor 1 [4]", "value": 0.17, "unit": "µM"}, {"measurement": "Ki", "setting": "Cannabinoid receptor 1 [1]", "value": 0.091, "unit": "µM"}, {"measurement": "ED50", "setting": "Mus musculus [5]", "value": 3.4, "unit": "mg/kg"}, {"measurement": "ED50", "setting": "Mus musculus [6]", "value": 7.2, "unit": "mg/kg"}, {"measurement": "ED50", "setting": "Mus musculus [9]", "value": 5.4, "unit": "mg/kg"}, {"measurement": "ED50", "setting": "Mus musculus [8]", "value": 8.9, "unit": "mg/kg"}]}
{"smiles": "CCCCC/C=C\\C/C=C\\C/C=C\\C/C=C\\CCCCOCC", "values": [{"measurement": "Ki", "setting": "Cannabinoid receptor 1 [1]", "value": 2.2, "unit": "µM"}]}
{"smiles": "CCCCC/C=C\\C/C=C\\C/C=C\\C/C=C\\CCCCOC(C)CC", "note": "(stereo not given)", "values": [{"measurement": "Ki", "setting": "Cannabinoid receptor 1 [1]", "value": 1.31, "unit": "µM"}]}
{"smiles": "CCCCC/C=C\\C/C=C\\C/C=C\\C/C=C\\CCCCOC(=O)NCC", "values": [{"measurement": "Ki", "setting": "Cannabinoid receptor 1 [1]", "value": 2.2, "unit": "µM"}]}
{"smiles": "CCCCC/C=C\\C/C=C\\C/C=C\\C/C=C\\CCCNC(=O)NCC", "values": [{"measurement": "Ki", "setting": "Cannabinoid receptor 1 [1]", "value": 0.156, "unit": "µM"}, {"measurement": "ED50", "setting": "Mus musculus [5]", "value": 16.2, "unit": "mg/kg"}, {"measurement": "ED50", "setting": "Mus musculus [6]", "value": 2.8, "unit": "mg/kg"}, {"measurement": "ED50", "setting": "Mus musculus [9]", "value": 19.9, "unit": "mg/kg"}, {"measurement": "ED50", "setting": "Mus musculus [8]", "value": 3.3, "unit": "mg/kg"}]}
{"smiles": "CCCCC/C=C\\C/C=C\\C/C=C\\C/C=C\\CCCNC(=O)NC(C)C", "values": [{"measurement": "Ki", "setting": "Cannabinoid receptor 1 [4]", "value": 0.204, "unit": "µM"}, {"measurement": "Ki", "setting": "Cannabinoid receptor 1 [1]", "value": 0.131, "unit": "µM"}, {"measurement": "ED50", "setting": "Mus musculus [5]", "value": 1.28, "unit": "mg/kg"}, {"measurement": "ED50", "setting": "Mus musculus [6]", "value": 5.8, "unit": "mg/kg"}, {"measurement": "ED50", "setting": "Mus musculus [9]", "value": 38, "unit": "mg/kg"}, {"measurement": "ED50", "setting": "Mus musculus [8]", "value": 2.4, "unit": "mg/kg"}]}
{"smiles": "CCCCC/C=C\\C/C=C\\C/C=C\\C/C=C\\CCCCOCC(C)C", "values": [{"measurement": "Ki", "setting": "Cannabinoid receptor 1 [1]", "value": 2.48, "unit": "µM"}]}
{"smiles": "CCCCC/C=C\\C/C=C\\C/C=C\\C/C=C\\CCCNC(=O)OCCF", "values": [{"measurement": "Ki", "setting": "Cannabinoid receptor 1 [1]", "value": 0.331, "unit": "µM"}, {"measurement": "Activity", "setting": "Mus musculus [2]", "value": 20, "unit": "%"}, {"measurement": "Activity", "setting": "Mus musculus [3]", "value": 18, "unit": "%"}]}
{"smiles": "CCCCC/C=C\\C/C=C\\C/C=C\\C/C=C\\CCCNC(=O)NC", "values": [{"measurement": "Ki", "setting": "Cannabinoid receptor 1 [1]", "value": 0.436, "unit": "µM"}, {"measurement": "ED50", "setting": "Mus musculus [5]", "value": 2.2, "unit": "mg/kg"}, {"measurement": "ED50", "setting": "Mus musculus [6]", "value": 9.9, "unit": "mg/kg"}, {"measurement": "ED50", "setting": "Mus musculus [9]", "value": 4.51, "unit": "mg/kg"}, {"measurement": "ED50", "setting": "Mus musculus [8]", "value": 12.3, "unit": "mg/kg"}]}
{"smiles": "CCCCC/C=C\\C/C=C\\C/C=C\\C/C=C\\CCCCOCCCC", "values": [{"measurement": "Ki", "setting": "Cannabinoid receptor 1 [1]", "value": 1.71, "unit": "µM"}]}
{"smiles": "CCCCC/C=C\\C/C=C\\C/C=C\\C/C=C\\CCCCOCC1CC1", "values": [{"measurement": "Ki", "setting": "Cannabinoid receptor 1 [1]", "value": 0.578, "unit": "µM"}]}
{"smiles": "CCCCC/C=C\\C/C=C\\C/C=C\\C/C=C\\CCCCOC", "values": [{"measurement": "Ki", "setting": "Cannabinoid receptor 1 [1]", "value": 4.26, "unit": "µM"}]}
{"smiles": "CCCCC/C=C\\C/C=C\\C/C=C\\C/C=C\\CCCC(=O)NCCO", "note": "[ANANDAMIDE]", "values": [{"measurement": "ED50", "setting": "Mus musculus [8]", "value": 6.2, "unit": "mg/kg"}]}
{"smiles": "CCCCC/C=C\\C/C=C\\C/C=C\\C/C=C\\CCCCOCCC", "values": [{"measurement": "Ki", "setting": "Cannabinoid receptor 1 [1]", "value": 1.08, "unit": "µM"}]}
{"smiles": "CCCCC/C=C\\C/C=C\\C/C=C\\C/C=C\\CCCCOC(C)C", "values": [{"measurement": "Ki", "setting": "Cannabinoid receptor 1 [1]", "value": 0.871, "unit": "µM"}]}
{"smiles": "CCCCC/C=C\\C/C=C\\C/C=C\\C/C=C\\CCCNC(=O)NCCO", "values": [{"measurement": "Ki", "setting": "Cannabinoid receptor 1 [1]", "value": 0.347, "unit": "µM"}, {"measurement": "ED50", "setting": "Mus musculus [5]", "value": 2.6, "unit": "mg/kg"}, {"measurement": "ED50", "setting": "Mus musculus [6]", "value": 3.1, "unit": "mg/kg"}, {"measurement": "ED50", "setting": "Mus musculus [9]", "value": 3.9, "unit": "mg/kg"}, {"measurement": "ED50", "setting": "Mus musculus [8]", "value": 4, "unit": "mg/kg"}]}
